Common to all, as to type: functional
In experiment [1] the test system is Mycobacterium tuberculosis. The experiment in a line: Antimycobacterial activity against Mycobacterium tuberculosis H37Rv ATCC 27294 assessed as growth inhibition at 10 uM after 6 days by luciferase reporter gene assay relative to control. The following applies: H37Rv ATCC 27294, 144 h, read-out: GI. Summed up: (§1)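 Luminescent M. tb H37Rv (hsp60-driven luciferase) in 7H9 + 10% FCS was seeded at 50 000 RLU/mL. Compounds were tested at 10, 1 and 0.1 µM from 10 mM DMSO stocks. After 6 days, luminescence was read with 1% n-decanal. Growth inhibition (%) was expressed against untreated culture, with triplicates.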
In general terms: A reporter such as luciferase makes a cellular process visible.

Experiment [2] deals with Mycobacterium tuberculosis. The experiment in a line: Antimycobacterial activity against Mycobacterium tuberculosis H37Rv ATCC 27294 assessed as growth inhibition at 0.1 uM after 6 days by luciferase reporter gene assay relative to control. Conditions: H37Rv ATCC 27294, 144 h, read-out: GI. The method, boiled down:
as §1

Experiment [3] concerns Mycobacterium tuberculosis. Briefly: Antimycobacterial activity against Mycobacterium tuberculosis H37Rv ATCC 27294 assessed as growth inhibition at 1 uM after 6 days by luciferase reporter gene assay relative to control. The following applies: H37Rv ATCC 27294, 144 h, read-out: GI. Summed up:
as §1

Experiment [4] relates to Mycobacterium avium subsp. paratuberculosis. Briefly: Antimycobacterial activity against Mycobacterium avium subsp. paratuberculosis ATCC 19698 assessed as growth inhibition after 6 days by luciferase reporter gene assay. The following applies: ATCC 19698, 144 h. The method, boiled down: (§2)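 Mycobacteria carrying the pSMT1 luciferase reporter plasmid. Compounds came from 10 mM DMSO stocks and were serially diluted in 7H9 + 10% FCS. Thawed bacteria were filtered, recovered 1 h at 37 °C, then added at 50 000 RLU/mL. After 6 days of culture, light was read for 10 s after adding 1% n-decanal. Triplicates were run, and MIC50 was the concentration giving 50% growth inhibition.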

A short description of experiment [5]: Antimycobacterial activity against Mycobacterium avium subsp. avium ATCC 15769 assessed as growth inhibition after 6 days by luciferase reporter gene assay. The following applies: ATCC 15769, 144 h. Summed up:
as §2

For the next experiment, the system named is Mycobacterium ulcerans. Briefly: Antimycobacterial activity against Mycobacterium ulcerans 1615 assessed as growth inhibition after 6 days by luciferase reporter gene assay. The following applies: Mycobacterium ulcerans, 1615, 144 h. The method, boiled down:
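M. ulcerans 1615 carrying pSMT1 luciferase reporter plasmid, stock grown as surface pellicle on Sauton medium, cultured at 32 °C. Serial compound dilutions in 7H9 + 10% FCS from 10 mM DMSO stocks, tested in triplicate. Filtered bacteria added at 50 000 RLU/mL. After 6 days, wells collected and washed with PBS, 1% n-decanal in ethanol added, light read over 10 s. MIC50 = concentration giving 50% inhibition versus untreated.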

The test system of experiment [6] is Mycobacterium tuberculosis. Briefly: Antimycobacterial activity against Mycobacterium tuberculosis H37Rv infected in mouse J774.A1 cells at 1 MOI assessed as intracellular bacterial growth inhibition at 10 uM after 1 hr by luciferase reporter gene assay relative to control. Conditions: J774.A1, 1 h, read-out: GI.
Experiment [7] relates to Mycobacterium tuberculosis. The experiment in a line: Antimycobacterial activity against Mycobacterium tuberculosis H37Rv infected in mouse J774.A1 cells at 1 MOI assessed as intracellular bacterial growth inhibition at 0.1 uM after 1 hr by luciferase reporter gene assay relative to control. Conditions: J774.A1, 1 h, read-out: GI.
The test system of experiment [8] is Mycobacterium tuberculosis. The experiment in a line: Antimycobacterial activity against Mycobacterium tuberculosis H37Rv infected in mouse J774.A1 cells at 1 MOI assessed as intracellular bacterial growth inhibition at 1 uM after 1 hr by luciferase reporter gene assay relative to control. The following applies: J774.A1, 1 h, read-out: GI.
For experiment [9], the system named is Mycobacterium tuberculosis. Briefly: Antimycobacterial activity against Mycobacterium tuberculosis H37Rv ATCC 27294 assessed as growth inhibition after 6 days by luciferase reporter gene assay. Conditions: H37Rv ATCC 27294, 144 h. The method, boiled down:
as §2

The structures appear in SMILES notation. ≈ marks a conversion by molar mass, not a printed value.

The term MIC50 denotes the lowest concentration that inhibits either 50% of growth or 50% of the strains tested, depending on the study.

Consider `O=C(O)c1ccc(OCCCCCCCCCCCOc2ccc(C(=O)O)cc2)cc1`, for which, in experiment [1], the inhibition of growth at 10 µM worked out at 15%. For the same molecule, the inhibition of growth at 0.1 µM in experiment [2] was less than 10%. Moreover, the inhibition of growth at 1 µM in [3] was less than 10%.

Consider `O=Cc1ccc(OCC(O)COc2ccc(C=O)cc2)cc1`, for which the inhibition of growth at 10 µM in experiment [1] amounted to 60%. Further, the inhibition of growth at 0.1 µM in [2] is less than 10%. Moreover, the inhibition of growth at 1 µM in experiment [3] is less than 10%.

Regarding `c1ccc(OCCCCCCCCCCCCOc2ccccc2)cc1`, the inhibition of growth at 10 µM in [1] was less than 10%. Also, in [2], the inhibition of growth at 0.1 µM was less than 10%. Further, the inhibition of growth at 1 µM in experiment [3] was less than 10%.

`O=Cc1ccc(OCCOCCOc2ccc(C=O)cc2)cc1`: the inhibition of growth at 10 µM in experiment [1] was 70%. In experiment [2], the inhibition of growth at 0.1 µM is less than 10%. Also, the inhibition of growth at 1 µM in experiment [3] was found to be 12%.

In the case of `CCCCCCCCCCCCOc1ccc(C=O)cc1`, in [1], the inhibition of growth at 10 µM was less than 10%. Besides, the inhibition of growth at 0.1 µM in experiment [2] was less than 10%. The inhibition of growth at 1 µM in experiment [3] was less than 10%.

In the case of `O=Cc1cccc(OCCCCCOc2cccc(C=O)c2)c1`, the inhibition of growth at 10 µM in experiment [1] stood at 97%. The inhibition of growth at 0.1 µM in experiment [2] was less than 10%. In experiment [3], the inhibition of growth at 1 µM was less than 10%.

For the molecule `O=C(O)c1ccc(OCCCCCCOc2ccc(C(=O)O)cc2)cc1`, the inhibition of growth at 10 µM in experiment [1] stood at 39%. In experiment [2], the inhibition of growth at 0.1 µM was less than 10%. In addition, in [3], the inhibition of growth at 1 µM is 26%.

As to `NNC(=O)c1ccncc1` [ISONIAZID], the MIC50 in [4] was less than 0.1 µM; in experiment [5] it was less than 0.1 µM; in the experiment with Mycobacterium ulcerans, 0.39 µM (≈ 0.0535 µg/mL); in experiment [9], less than 0.1 µM. For the same molecule, the inhibition of growth at 10 µM in experiment [1] was 100%. Also, the inhibition of growth at 0.1 µM in experiment [2] is 98%. Moreover, the intracellular bacterial growth inhibition at 10 µM in [6] was determined as 97.7%. The intracellular bacterial growth inhibition at 0.1 µM in experiment [7] turned out to be 37%. Further, the percent inhibition of intracellular bacterial growth at 1 µM in experiment [8] is 82.3%. The inhibition of growth at 1 µM in [3] stood at 100%.

As to `O=C(O)c1ccc(OCCCCCOc2ccc(C(=O)O)cc2)cc1`, the inhibition of growth at 10 µM in experiment [1] turned out to be 27%. In experiment [2], the inhibition of growth at 0.1 µM was less than 10%. In addition, the inhibition of growth at 1 µM in [3] is 30%.

Consider `O=[N+]([O-])c1ccc(OCCCCCCCCCCCCOc2ccc([N+](=O)[O-])cc2)cc1`, for which the inhibition of growth at 10 µM in experiment [1] stood at 91%. The inhibition of growth at 0.1 µM in [2] is less than 10%. The inhibition of growth at 1 µM in experiment [3] is less than 10%.

In the case of `O=C(O)c1ccc(OCCOc2ccc(C(=O)O)cc2)cc1`, the inhibition of growth at 10 µM in experiment [1] stood at 38%. The inhibition of growth at 0.1 µM in [2] is less than 10%. Further, the inhibition of growth at 1 µM in experiment [3] was less than 10%.

`O=Cc1ccccc1OCCCCCOc1ccccc1C=O`: the inhibition of growth at 10 µM in [1] amounted to 39%. The inhibition of growth at 0.1 µM in experiment [2] is less than 10%. Also, the inhibition of growth at 1 µM in experiment [3] stood at 15%.

Take `O=C(O)c1ccc(OCOc2ccc(C(=O)O)cc2)cc1`: in experiment [1], the inhibition of growth at 10 µM worked out at 40%. Besides, the inhibition of growth at 0.1 µM in experiment [2] is less than 10%. In addition, the inhibition of growth at 1 µM in [3] is less than 10%.

In the case of `O=Cc1ccc(OCCCCCCCCCCCCCCOc2ccc(C=O)cc2)cc1`, the inhibition of growth at 10 µM in [1] is 98%. Further, in experiment [2], the inhibition of growth at 0.1 µM is 30%. In addition, the inhibition of growth at 1 µM in experiment [3] worked out at 57%.

Regarding `O=C(O)c1ccc(OCCCCCCCOc2ccc(C(=O)O)cc2)cc1`, in experiment [1], the inhibition of growth at 10 µM is 38%. The inhibition of growth at 0.1 µM in [2] is less than 10%. Besides, the inhibition of growth at 1 µM in experiment [3] is 14%.

Take `O=C(O)c1ccc(OCCCOc2ccc(C(=O)O)cc2)cc1`: the inhibition of growth at 10 µM in experiment [1] was less than 10%. The inhibition of growth at 0.1 µM in experiment [2] was less than 10%. The inhibition of growth at 1 µM in experiment [3] was less than 10%.

For `O=C(O)c1ccc(OCCCCCCCCCCOc2ccc(C(=O)O)cc2)cc1`, the inhibition of growth at 10 µM in [1] came to 40%. The inhibition of growth at 0.1 µM in [2] was less than 10%. In addition, the inhibition of growth at 1 µM in [3] was less than 10%.

With `O=C(O)c1ccc(OCCCCCCCCOc2ccc(C(=O)O)cc2)cc1`, the inhibition of growth at 10 µM in experiment [1] worked out at 29%. The inhibition of growth at 0.1 µM in experiment [2] was less than 10%. For the same molecule, in experiment [3], the inhibition of growth at 1 µM came out at 29%.

Regarding `O=C(O)c1ccc(OCCCCCCCCCOc2ccc(C(=O)O)cc2)cc1`, the inhibition of growth at 10 µM in experiment [1] worked out at 17%. Besides, the inhibition of growth at 0.1 µM in experiment [2] is less than 10%. Besides, the inhibition of growth at 1 µM in [3] is 17%.

For the molecule `O=C(O)c1ccc(OCCCCCCCCCCCCOc2ccc(C(=O)O)cc2)cc1`, the inhibition of growth at 10 µM in [1] is less than 10%. Further, the inhibition of growth at 0.1 µM in experiment [2] is less than 10%. Moreover, in [3], the inhibition of growth at 1 µM is less than 10%.

With `O=C(O)c1ccc(OCCCCOc2ccc(C(=O)O)cc2)cc1`, the inhibition of growth at 10 µM in [1] turned out to be 27%. For the same molecule, in experiment [2], the inhibition of growth at 0.1 µM is less than 10%. In [3], the inhibition of growth at 1 µM amounted to 26%.

Turning to `O=Cc1cccc(OCCCCCCCCCCCCOc2cccc(C=O)c2)c1`, the inhibition of growth at 10 µM in experiment [1] is less than 10%. In experiment [2], the inhibition of growth at 0.1 µM was less than 10%. Also, the inhibition of growth at 1 µM in [3] is less than 10%.

The values above are taken from ChEMBL document CHEMBL2380272, “Biological evaluation of bisbenzaldehydes against four Mycobacterium species” (Eur J Med Chem, 2013).
